Shown are actives, neighbours in structure and some others; about 3.7% of the full set was active somewhere.
KCNQ1 inh: blocks the human KCNQ1 potassium channel; CHO-K1 KCNQ1, FluxOR thallium flux fluorescence; active compounds read high; 1.3% of 310,000 active; B-score at 10 µM; P51787;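 active = compounds whose thallium flux B-score, printed positive for inhibition, exceeds three library SD while starting fluorescence stays within three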;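 note: channel opened by potassium depolarization with thallium stimulus after 20 min compound exposure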
KCNQ1 act: human KCNQ1 channel potentiation or activation | P51787 | CHO-K1 KCNQ1, thallium flux FluxOR fluorescence; active compounds read high | B-score at 10 µM | 0.35% of 310,000 active | AID 2648;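 active = fluorescence ratio B-score, a plate-corrected score, at least three library SD, with initial intensity B-score within 5 SD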
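Doses: Single concentration per compound, DMSO matched to controls | Test system: KCNQ1-transfected CHO-K1 cells | Timing: 90 min dye loading and 20 min compound exposure, both at room temperature | Measured by: Kinetic FluxOR thallium fluorescence, 10-s 1-Hz baseline, 110-s post-stimulus read | Medium: Assay buffer with matched DMSO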
KCNK9 block: human KCNK9 channel inhibition; B-score at 10 µM; Q9NPC2; AID 488922; 1.2% of 310,000 active; HEK293 KCNK9, FluxOR thallium flux fluorescence; active compounds read low;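 active = ratio B-score over 3 SD below the library mean, with starting fluorescence within 5 SD of its mean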;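 note: negative B-score means less thallium flux so channel inhibition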
Kir21 inh: blocks the mouse Kir2.1 inward-rectifier potassium channel | B-score at 10 µM | HEK293-Kir2.1, FluxOR thallium flux fluorescence; active compounds read low | 0.85% of 310,000 active | P35561 | AID 1672;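 active = fluorescence ratio B-score at or below minus 3 SD of library scores, with starting-brightness B-score within 2 SD, cut at about -4.2 in these data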;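 note: channel flux triggered by added potassium and thallium sulfate stimulus; B-score of peak minus minimum fluorescence over baseline after thallium stimulus; more negative B-score means stronger Kir2.1 block with less thallium influx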
KCNK3 block: human KCNK3 channel inhibition, primary screen. O14649. CHO-KCNK3 thallium flux, FluxOR fluorescence; active compounds read low. B-score at 10 µM. 0.84% of 340,000 active. AID 602410;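 active = B-score under library mean minus 4 SD, starting fluorescence ratio at most library mean plus 5 SD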;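 note: more negative B-score means stronger inhibition of thallium flux through KCNK3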
Target sequence (O14649 whole entry, looked up): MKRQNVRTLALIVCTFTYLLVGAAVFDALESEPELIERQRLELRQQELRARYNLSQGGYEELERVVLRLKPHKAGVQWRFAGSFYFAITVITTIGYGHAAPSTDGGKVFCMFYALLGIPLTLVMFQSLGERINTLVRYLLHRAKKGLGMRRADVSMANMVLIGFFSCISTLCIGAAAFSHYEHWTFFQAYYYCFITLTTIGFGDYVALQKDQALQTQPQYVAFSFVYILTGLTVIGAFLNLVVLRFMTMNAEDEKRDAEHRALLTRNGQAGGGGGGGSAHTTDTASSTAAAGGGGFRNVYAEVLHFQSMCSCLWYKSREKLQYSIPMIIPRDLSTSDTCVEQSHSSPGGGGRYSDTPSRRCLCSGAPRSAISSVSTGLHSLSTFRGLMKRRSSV
hERG protect: shields human hERG channel from block by proarrhythmic agents | Q12809 | CHO-hERG, FluxOR thallium flux, dofetilide IC70 present | activation (rescue from dofetilide block), less the hit threshold, % at 10 µM | 0.51% of 310,000 active | AID 1511;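 active = activation above the mean of controls blocked by dofetilide plus 5 SD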;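 note: thallium influx through hERG after potassium depolarization seen as dye fluorescence rise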
Numbers stand for hits; . = inactive; / = no result given.

SMILES	KCNQ1 inh	KCNQ1 act	KCNK9 block	Kir21 inh	KCNK3 block	hERG protect
CCOC(=O)C1=CNS(=O)(=O)NC1c1ccc(Br)cc1F (stereo unspecified)	/	/	/	/	.	/
CC(C)c1ccc(/C=C/C(=O)NC(=S)Nc2ccc(CN3CCOCC3)cc2)cc1	9	.	.	.	.	.
CC(=O)NCCn1c(C)cc2ccccc21	.	.	.	.	.	.
COc1ccc(C2C(C(=O)c3cccs3)=C(O)C(=O)N2c2nnc(C)s2)cc1OC (stereo unspecified)	11	.	.	.	.	.
COc1ccc(CCNC(=O)c2cc3ccccc3oc2=O)cc1	.	.	.	.	.	7.8
CC1CCN(C(=O)c2[nH]cnc2C(=O)N[C@@H](C)C(=O)OCc2ccccc2)CC1	.	.	.	.	.	.
Cc1nc(S(=O)(=O)Cc2ccccc2Cl)nc2c1CCC2	.	.	.	.	.	.
C=CCC1(CC=C)CCCN1C(=O)c1cc(COc2ccccc2SC)on1	7	.	.	.	.	.
O=C(NCC(c1cccs1)N1CCOCC1)C1CCN(S(=O)(=O)c2cccc(C(F)(F)F)c2)CC1 (stereo unspecified)	.	9	.	.	.	.
Cc1ccc(-n2nnnc2C(Cl)c2nnnn2-c2ccc(C)cc2)cc1	.	.	.	-12	.	.
O=S(=O)(Nc1ccc(O)c2ccccc12)c1ccc(Br)cc1	.	.	.	.	/	30
CC(Sc1nnc(N)s1)C(=O)Nc1ccc2c(c1)OCO2 (stereo unspecified)	/	/	/	/	.	/
CSc1ccc(CN(C)C(C)C(=O)NCc2ccccc2)cc1 (stereo unspecified)	.	.	.	-9.7	.	.
COCCn1nnnc1C(c1cccs1)N1CCN(c2cc(C)ccc2C)CC1 (stereo unspecified)	.	.	-7.98	.	-9.2	.
CCOCCC(=O)Nc1nnc(CCc2ccccc2)s1	.	.	.	.	.	.
Cc1ccc(S(=O)(=O)c2c(C)nn(C(C)(C)C)c2OC(=O)c2cccs2)cc1	6	.	.	.	.	.
O=C(O)C1CCCCN1C(=O)c1ccc(S(=O)(=O)N2CCCC2)cc1 (stereo unspecified)	/	/	/	/	.	/
CCCN(CC(=O)Nc1cc(Cl)ccc1Cl)C(=O)/C=C/c1cc(OC)ccc1OC	/	/	/	/	-8.7	/
CCOc1ccccc1C(=O)N[C@H](C(=O)OCC(=O)Nc1nnc(-c2ccccc2)o1)C(C)C	/	/	/	/	.	/
Cc1cc(OCc2cc(C(=O)N(C)CC3CCOCC3)no2)cc(C)c1Cl	.	.	.	-5.07	.	.
COc1ccc(-c2[nH]ncc2N=Nc2cc(C)cc(C)c2)cc1	.	.	.	.	.	.
OC(CN1CCN(Cc2ccccc2)CC1)Cn1c2ccccc2c2ccccc21 (stereo unspecified)	.	.	.	-4.39	.	.
CCOc1ccc(C(=O)Nc2nnc(NC(=S)Nc3ccccc3)s2)cc1	.	.	.	.	.	.
C=CCn1cc(C(=O)OCC)c(=O)c2ccc(F)cc21	.	.	.	.	.	.
O=C(CN1C(=O)CSc2ccccc21)N/N=C/c1ccco1	.	.	.	.	.	.
SMILES	KCNQ1 inh	KCNQ1 act	KCNK9 block	Kir21 inh	KCNK3 block	hERG protect
O=C(CSc1ccc(-c2ccccc2)nn1)N1CCCCC1	.	.	.	.	.	39.9
CC(c1ccccc1)N1CC(C(=O)N2CCN(Cc3ccc(C#N)cc3)CC2)CC1=O (stereo unspecified)	/	/	/	/	.	/
CCCOC(=O)c1c(N)sc2c1CCC2	.	.	.	.	.	.
O=C(/C=C/c1ccco1)N(Cc1ccccc1F)C1CCS(=O)(=O)C1 (stereo unspecified)	.	.	.	.	.	.
S=c1nn[nH]c2ccccc12	/	/	/	/	.	/
COC(=O)C(NC(=O)CCc1nnc2ccc(N3CCCCC3)nn12)C(C)C (stereo unspecified)	.	.	.	.	.	.
CN(C)c1oc(-c2ccccc2[N+](=O)[O-])nc1C#N	.	.	.	.	.	4.7
Cn1c(CNC(=O)c2ccccc2F)nnc1SCc1nc2ccccc2c(=O)[nH]1	.	.	.	.	/	6.8

Screens deposited in PubChem BioAssay by Johns Hopkins Ion Channel Center.
